Data: ChEMBL document CHEMBL1126842, “Inhibition of herpes simplex virus type 1 ribonucleotide reductase by substituted tetrapeptide derivatives” (J Med Chem, 1993)
pIC50: −log10 of the molar value. Where a SMILES comes first, the peptide text is derived from it. [ ]: non-standard residue; d: D form. The star is where a group is joined. ξ: configuration not given here. Asp(3,3-Me2) = CC(C)(C(=O)O)[C@H](N)C(=O)O; Cyclohexanecarbonyl = O=C(C1CCCCC1)*; Butanoyl(2-Et) = CCC(CC)C(=O)*; Thr(3ξ) = CC(O)[C@H](N)C(=O)O; Tle = CC(C)(C)[C@H](N)C(=O)O; Leu(ol) = CC(C)C[C@H](N)CO; Isovaleryl = CC(C)CC(=O)*; Isobutyryl = CC(C)C(=O)*; Piperidide = C1CCN(*)CC1; Pyrrolidide = C1CCN(*)C1; X1 = CC(C)C(C(=O)*)C(C)C; Bn = c1ccc(C*)cc1

biological target: T1, Ribonucleoside-diphosphate reductase large subunit (Homo sapiens, UniProt P23921); test: Tested for inhibition of human ribonucleotide reductase
T1 sequence (P23921 whole entry): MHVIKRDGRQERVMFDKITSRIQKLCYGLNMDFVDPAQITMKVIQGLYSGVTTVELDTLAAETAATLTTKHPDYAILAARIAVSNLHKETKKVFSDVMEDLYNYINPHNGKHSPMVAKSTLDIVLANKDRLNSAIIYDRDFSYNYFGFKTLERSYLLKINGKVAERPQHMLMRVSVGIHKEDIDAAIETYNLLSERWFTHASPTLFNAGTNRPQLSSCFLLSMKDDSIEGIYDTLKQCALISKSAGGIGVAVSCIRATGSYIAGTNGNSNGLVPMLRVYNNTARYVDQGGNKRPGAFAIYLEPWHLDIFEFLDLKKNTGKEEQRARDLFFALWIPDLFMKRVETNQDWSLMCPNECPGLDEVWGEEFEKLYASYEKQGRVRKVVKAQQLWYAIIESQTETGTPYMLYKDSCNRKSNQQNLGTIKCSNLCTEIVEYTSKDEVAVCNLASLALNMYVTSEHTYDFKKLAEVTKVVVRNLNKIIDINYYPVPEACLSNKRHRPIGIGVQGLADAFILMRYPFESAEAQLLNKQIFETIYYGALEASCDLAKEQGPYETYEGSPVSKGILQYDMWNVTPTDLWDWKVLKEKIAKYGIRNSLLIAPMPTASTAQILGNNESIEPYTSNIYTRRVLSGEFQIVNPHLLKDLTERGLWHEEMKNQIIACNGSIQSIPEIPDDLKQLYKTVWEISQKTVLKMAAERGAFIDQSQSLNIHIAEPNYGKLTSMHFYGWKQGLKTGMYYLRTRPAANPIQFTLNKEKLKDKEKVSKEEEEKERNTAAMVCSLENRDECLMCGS

Compound | pIC50
CCC(CC)C(=O)N[C@H](C(=O)N[C@@H](CC(=O)N1CCCC1)C(=O)N[C@@H](CC(=O)O)C(=O)N[C@@H](CC(C)C)C(=O)O)[C@@H](C)CC ({Butanoyl(2-Et)}-ID(Pyrrolidide)DL-OH) | < 3.00
CCC(CC)C(=O)N[C@H](C(=O)N[C@@H](CC(=O)N1CCCC1)C(=O)N[C@@H](CC(=O)O)C(=O)N[C@@H](CC(C)C)C(=O)O)C(C)(C)C ({Butanoyl(2-Et)}-[Tle]D(Pyrrolidide)DL-OH) | < 3.00

tested on: not listed separately; test: Inhibition of Herpes simplex virus type 1 ribonucleotide reductase; assay type: functional, Human alphaherpesvirus 1
How it was run: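 IC50 taken as the mean of at least three separate determinations, with standard deviation from the mean reported; one entry came from a single determination.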

Compound | pIC50
CCC(CC)C(=O)N[C@H](C(=O)N[C@@H](CC(=O)N1CCCC1)C(=O)N[C@@H](CC(=O)O)C(=O)N[C@H](CO)CC(C)C)C(C)(C)C ({Butanoyl(2-Et)}-[Tle]D(Pyrrolidide)D[Leu(ol)]) | 5.25
CCC(CC)C(=O)N[C@H](C(=O)N[C@@H](CC(=O)N1CCCCC1)C(=O)N[C@@H](CC(=O)O)C(=O)N[C@@H](CC(C)C)C(=O)O)C(C)(C)C ({Butanoyl(2-Et)}-[Tle]D(Piperidide)DL-OH) | 5.89
CC[C@H](C)[C@H](NC(=O)C(C(C)C)C(C)C)C(=O)N[C@@H](CC(=O)N1CCCC1)C(=O)N[C@@H](CC(=O)O)C(=O)N[C@@H](CC(C)C)C(=O)O (X1-ID(Pyrrolidide)DL-OH) | 5.70
H-AGAVVNDL-OH | 3.55
CCC(CC)C(=O)N[C@H](C(=O)N[C@@H](CC(=O)N1CCCC1)C(=O)N[C@@H](CC(=O)O)C(=O)NC(CO)CO)C(C)(C)C | < 3.00
CCC(CC)C(=O)NCC(=O)N[C@@H](CC(=O)N1CCCC1)C(=O)N[C@@H](CC(=O)O)C(=O)N[C@@H](CC(C)C)C(=O)O ({Butanoyl(2-Et)}-GD(Pyrrolidide)DL-OH) | 4.11
CCC(CC)C(=O)N[C@@H](CC(=O)O)C(=O)N[C@@H](CC(=O)N1CCCC1)C(=O)N[C@@H](CC(=O)O)C(=O)N[C@@H](CC(C)C)C(=O)O ({Butanoyl(2-Et)}-DD(Pyrrolidide)DL-OH) | 5.21
CCNC(=O)C[C@H](NC(=O)[C@@H](NC(=O)C(CC)CC)C(C)(C)C)C(=O)N[C@@H](CC(=O)O)C(=O)N[C@@H](CC(C)C)C(=O)O ({Butanoyl(2-Et)}-[Tle]D(NHEt)DL-OH) | 5.16
CC(C)C[C@H](NC(=O)[C@H](CC(=O)O)NC(=O)[C@H](CC(N)=O)NC(=O)[C@@H](NC(=O)[C@@H](NC(=O)[C@H](C)NC(=O)CNC(=O)[C@H](C)NC(=O)[C@@H](N)Cc1ccc(O)cc1)C(C)C)C(C)C)C(=O)O | 4.42
CCC(CC)C(=O)N[C@H](C(=O)N[C@@H](CC(=O)C1CCCC1)C(=O)N[C@@H](CC(=O)O)C(=O)N[C@@H](CC(C)C)C(=O)O)C(C)(C)C | 5.89
CCOC(=O)C[C@H](NC(=O)[C@@H](NC(=O)C(CC)CC)C(C)(C)C)C(=O)N[C@@H](CC(=O)O)C(=O)N[C@@H](CC(C)C)C(=O)O ({Butanoyl(2-Et)}-[Tle]D(OEt)DL-OH) | 5.33
H-AVVNDL-OH | 3.72
CCC(CC)C(=O)N[C@H](C(=O)N[C@@H](CC(=O)N1CCCC1)C(=O)N[C@@H](CC(=O)O)C(=O)N[C@@H](C)C(=O)O)C(C)(C)C ({Butanoyl(2-Et)}-[Tle]D(Pyrrolidide)DA-OH) | < 3.00
CCC(CC)C(=O)N[C@H](C(=O)N[C@@H](CC(=O)N1CCCC1)C(=O)N[C@@H](CC(=O)O)C(=O)N[C@@H](CC(C)C)C(=O)O)C(C)(C)C ({Butanoyl(2-Et)}-[Tle]D(Pyrrolidide)DL-OH) | 6.22
CCC(CC)C(=O)N[C@H](C(=O)N[C@@H](CC(N)=O)C(=O)N[C@@H](CC(=O)O)C(=O)N[C@@H](CC(C)C)C(=O)O)C(C)(C)C ({Butanoyl(2-Et)}-[Tle]NDL-OH) | 4.00
H-YAGAVVND-OH | < 2.70
CCC(CC)C(=O)N[C@H](C(=O)N[C@@H](CC(=O)N1CCCC1)C(=O)N[C@@H](CC(=O)O)C(=O)N[C@@H](CC(C)C)C(=O)O)C(C)OCc1ccccc1 (stereo partly drawn) ({Butanoyl(2-Et)}-[Thr(3ξ)](Bn)D(Pyrrolidide)DL-OH) | 5.51
CC[C@H](C)[C@H](NC(=O)[C@@H](N)C(C)C)C(=O)N[C@@H](CC(=O)N1CCCC1)C(=O)N[C@@H](CC(=O)O)C(=O)N[C@@H](CC(C)C)C(=O)O (H-VID(Pyrrolidide)DL-OH) | 4.89
CC[C@H](C)[C@H](NC(=O)C1CCCCC1)C(=O)N[C@@H](CC(=O)N1CCCC1)C(=O)N[C@@H](CC(=O)O)C(=O)N[C@@H](CC(C)C)C(=O)O (Cyclohexanecarbonyl-ID(Pyrrolidide)DL-OH) | 5.82
CCC(CC)C(=O)N[C@H](C(=O)N[C@@H](CCC(=O)N1CCCC1)C(=O)N[C@@H](CC(=O)O)C(=O)N[C@@H](CC(C)C)C(=O)O)C(C)(C)C ({Butanoyl(2-Et)}-[Tle]E(Pyrrolidide)DL-OH) | < 3.00

Other lines, results leading:

pIC50 | Compound
3.66 | H-GAVVNDL-OH
4.85 | CCC(CC)C(=O)N[C@@H](CCCCN)C(=O)N[C@@H](CC(=O)N1CCCC1)C(=O)N[C@@H](CC(=O)O)C(=O)N[C@@H](CC(C)C)C(=O)O ({Butanoyl(2-Et)}-KD(Pyrrolidide)DL-OH)
6.74 | CCC(CC)C(=O)N[C@H](C(=O)N[C@@H](CC(=O)N1CCCC1)C(=O)N[C@H](C(=O)N[C@@H](CC(C)C)C(=O)O)C(C)(C)C(=O)O)C(C)(C)C ({Butanoyl(2-Et)}-[Tle]D(Pyrrolidide)[Asp(3,3-Me2)]L-OH)
< 2.70 | CC(C)C[C@H](NC(=O)[C@H](CC(=O)O)NC(=O)[C@H](CC(N)=O)NC(=O)[C@@H](N)C(C)C)C(=O)O (H-VNDL-OH)
< 3.00 | CCC(CC)C(=O)N[C@H](C(=O)N[C@@H](CC(=O)N1CCCC1)C(=O)N[C@@H](C)C(=O)N[C@@H](CC(C)C)C(=O)O)C(C)(C)C ({Butanoyl(2-Et)}-[Tle]D(Pyrrolidide)AL-OH)
5.09 | CCC(CC)C(=O)N[C@H](C(=O)N[C@@H](CC(=O)N1CCCC1)C(=O)N[C@@H](CC(=O)O)C(=O)N[C@H](CO)CC1CCCCC1)C(C)(C)C
< 3.00 | CCC(CC)C(=O)N[C@H](C(=O)N[C@@H](CC(=O)N1CCCC1)C(=O)N[C@@H](CCC(=O)O)C(=O)N[C@@H](CC(C)C)C(=O)O)C(C)(C)C ({Butanoyl(2-Et)}-[Tle]D(Pyrrolidide)EL-OH)
4.72 | CCC(CC)C(=O)N[C@H](C(=O)N[C@@H](CC(=O)N1CCCC1)C(=O)N[C@@H](CC(=O)O)C(=O)NCCC(C)(C)C)C(C)(C)C
5.00 | CC[C@H](C)[C@H](NC(=O)C(C)C)C(=O)N[C@@H](CC(=O)N1CCCC1)C(=O)N[C@@H](CC(=O)O)C(=O)N[C@@H](CC(C)C)C(=O)O (Isobutyryl-ID(Pyrrolidide)DL-OH)
5.36 | CCC(CC)C(=O)N[C@H](C(=O)N[C@@H](CC(=O)N1CCCC1)C(=O)N[C@@H](CC(=O)O)C(=O)N[C@@H](CC(C)C)C(=O)O)[C@@H](C)O ({Butanoyl(2-Et)}-TD(Pyrrolidide)DL-OH)
4.96 | CCC(CC)C(=O)N[C@@H](C)C(=O)N[C@@H](CC(=O)N1CCCC1)C(=O)N[C@@H](CC(=O)O)C(=O)N[C@@H](CC(C)C)C(=O)O ({Butanoyl(2-Et)}-AD(Pyrrolidide)DL-OH)
5.82 | CCC(CC)C(=O)N[C@H](C(=O)N[C@@H](CC(=O)N1CCCC1)C(=O)N[C@@H](CC(=O)O)C(=O)N[C@@H](CC(C)C)C(=O)O)[C@@H](C)CC ({Butanoyl(2-Et)}-ID(Pyrrolidide)DL-OH)
5.72 | CCC(CC)C(=O)N[C@H](C(=O)N[C@@H](CC(=O)N1CCCC1)C(=O)N[C@@H](CC(=O)O)C(=O)N[C@H](CO)CC(C)(C)C)C(C)(C)C
< 3.00 | CC[C@H](C)[C@H](NC(C)=O)C(=O)N[C@@H](CC(=O)N1CCCC1)C(=O)N[C@@H](CC(=O)O)C(=O)N[C@@H](CC(C)C)C(=O)O (Ac-ID(Pyrrolidide)DL-OH)
5.52 | CC[C@H](C)[C@H](NC(=O)CC(C)C)C(=O)N[C@@H](CC(=O)N1CCCC1)C(=O)N[C@@H](CC(=O)O)C(=O)N[C@@H](CC(C)C)C(=O)O (Isovaleryl-ID(Pyrrolidide)DL-OH)
4.19 | CCC(CC)C(=O)N[C@H](C(=O)N[C@@H](CCC1CCCC1)C(=O)N[C@@H](CC(=O)O)C(=O)N[C@@H](CC(C)C)C(=O)O)C(C)(C)C
